Laboratory results published in ChEMBL document CHEMBL2177049, “Novel cytidine-based orotidine-5'-monophosphate decarboxylase inhibitors with an unusual twist” (J Med Chem, 2012).
Values after ≈ are worked out from the molar mass of the structure shown.

How the values were obtained:
[1] = target: Orotidine 5'-phosphate decarboxylase (Methanobacterium thermoautotrophicum, UniProt O26232); assay: Inhibition of Methanobacterium thermoautotrophicum ODCase by isothermal titration calorimetry; design: species or system Methanothermobacter thermautotrophicus
Orotidine 5'-phosphate decarboxylase, sequence (O26232 whole entry): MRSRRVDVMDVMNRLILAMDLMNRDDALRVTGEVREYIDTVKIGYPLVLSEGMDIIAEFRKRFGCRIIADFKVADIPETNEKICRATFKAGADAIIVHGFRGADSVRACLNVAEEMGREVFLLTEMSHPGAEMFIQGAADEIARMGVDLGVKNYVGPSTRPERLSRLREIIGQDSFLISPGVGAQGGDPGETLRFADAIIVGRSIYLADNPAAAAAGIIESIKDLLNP
Summary of the method: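 Recombinant M. thermoautotrophicum enzyme, preincubated overnight at room temperature in 50 mM Tris, 40 mM NaCl, 20 mM DTT. Activity read by ITC at 55 °C in 50 mM Tris, 20 mM DTT, pH 7.5, with 20 nM enzyme and 40 μM substrate; inhibitor 0–100 μM. Substrate injection into enzyme–inhibitor mix started the reaction. Triplicates; competitive Ki from rate versus [S] and double-reciprocal plots.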

[2] = target: T1, Uridine 5'-monophosphate synthase (Homo sapiens, UniProt P11172); assay: Inhibition of human ODCase by isothermal titration calorimetry
T1 sequence (P11172 whole entry): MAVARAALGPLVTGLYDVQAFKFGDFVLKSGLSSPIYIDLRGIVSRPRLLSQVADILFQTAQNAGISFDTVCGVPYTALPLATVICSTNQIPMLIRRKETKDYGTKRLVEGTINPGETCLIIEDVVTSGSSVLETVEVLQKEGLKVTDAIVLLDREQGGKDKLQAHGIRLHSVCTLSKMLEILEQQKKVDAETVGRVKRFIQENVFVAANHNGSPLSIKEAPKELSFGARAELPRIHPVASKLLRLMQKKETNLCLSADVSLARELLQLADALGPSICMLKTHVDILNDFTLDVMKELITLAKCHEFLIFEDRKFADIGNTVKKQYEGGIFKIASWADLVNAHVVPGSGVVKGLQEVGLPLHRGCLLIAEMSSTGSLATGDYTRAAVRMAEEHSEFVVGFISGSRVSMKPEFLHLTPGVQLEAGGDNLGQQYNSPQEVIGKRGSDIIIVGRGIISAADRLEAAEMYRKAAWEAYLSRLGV
Summary of the method: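 Recombinant human enzyme, preincubated overnight at room temperature in 50 mM Tris, 40 mM NaCl, 20 mM DTT. Substrate injection into enzyme–inhibitor mix started the reaction. Triplicates; competitive Ki from rate versus [S] and double-reciprocal analysis.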

[3] = target: T2, Orotidine phosphate decarboxylase (Plasmodium falciparum, UniProt Q8T6J6); assay: Inhibition of Plasmodium falciparum ODCase by isothermal titration calorimetry
T2 sequence (Q8T6J6 whole entry): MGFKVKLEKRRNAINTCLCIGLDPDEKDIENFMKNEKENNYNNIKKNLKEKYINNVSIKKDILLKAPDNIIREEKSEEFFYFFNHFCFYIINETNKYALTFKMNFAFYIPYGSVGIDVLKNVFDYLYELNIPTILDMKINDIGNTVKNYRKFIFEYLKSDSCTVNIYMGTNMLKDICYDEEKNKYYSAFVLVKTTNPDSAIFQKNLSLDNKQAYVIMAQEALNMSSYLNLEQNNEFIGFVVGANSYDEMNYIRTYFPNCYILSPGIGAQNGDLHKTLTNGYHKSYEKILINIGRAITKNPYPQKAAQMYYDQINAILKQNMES
Summary of the method: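 Recombinant P. falciparum enzyme, preincubated overnight at room temperature in 50 mM Tris, 40 mM NaCl, 20 mM DTT. ITC at 37 °C in 50 mM Tris, 20 mM DTT, pH 7.5, with 60 nM enzyme and 12 μM substrate. Substrate injection into enzyme–inhibitor mix started the reaction. Triplicate runs; competitive Ki derived from rate versus [S] and double-reciprocal plots.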

Plasmodium falciparum = assay: Antimalarial activity against Plasmodium falciparum incubated for 48 hrs by fluorescence-based SYBR-green assay; assay type: functional, organism-based
Summary of the method: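 P. falciparum ItG line grown in human O erythrocytes in RPMI 1640 with 10% human serum and 50 μM hypoxanthine. Compound stock was 10 mg/mL in RPMI, filter-sterilized, then serially diluted up to 500 μg/mL with constant parasite numbers. Plates were held 48 h under 3% CO2/2% O2/95% N2 and read by SYBR Green/Triton X-100 fluorescence. Quadruplicates; IC50 by nonlinear regression of dose–response.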

Ki [1] [µM] | Ki [2] [µM] | Ki [3] [µM] | IC50 (Plasmodium falciparum) [µg/mL] | SMILES
330 | 220 | 210 |  | O=c1ccn([C@@H]2O[C@H](COP(=O)(O)O)[C@@H](O)[C@H]2O)c(=O)[nH]1
11.1 |  | 22.1 |  | Nc1ccn([C@@H]2O[C@H](COP(=O)(O)O)[C@@H](O)[C@H]2O)c(=O)[n+]1[O-]
 |  | > 1000 |  | O=c1nc(NO)ccn1[C@@H]1O[C@H](COP(=O)(O)O)[C@@H](O)[C@H]1O
 |  |  | 411 (≈ 1590 µM) | Nc1ccn([C@@H]2O[C@H](CO)[C@@H](O)[C@H]2O)c(=O)[n+]1[O-]
1200 | 1400 | > 10000 |  | Nc1ccn([C@@H]2O[C@H](COP(=O)(O)O)[C@@H](O)[C@H]2O)c(=O)n1
 |  |  | 610 (≈ 2350 µM) | O=c1nc(NO)ccn1[C@@H]1O[C@H](CO)[C@@H](O)[C@H]1O [N-HYDROXYCYTIDINE]
